Measurements taken from ChEMBL document CHEMBL1955814, “Tailoring of integrin ligands: probing the charge capability of the metal ion-dependent adhesion site” (J Med Chem, 2012).

How the values were obtained:
[1] = Apparent permeability across human Caco2 cells after 30 to 150 mins; type: ADME, cell-based; conditions: Caco-2
Procedure, shortened: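 Caco-2 monolayers, passage 52−60, grown 21−23 days on polycarbonate inserts (0.4 μm pores, 1.1 cm²) until TEER stable at 300−500 Ω cm². Apical-to-basolateral transport at 37 °C with shaking after 30 min buffer preincubation. Basolateral samples at 30, 60, 90, 120 and 150 min, replaced with fresh buffer. Mass balance done per compound.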

[2] = molecular target: Integrin alpha-IIb/beta-3 (Homo sapiens, UniProt P05106+P08514); assay: Displacement of extracellular matrix protein fibrinogen from human integrin alpha2bbeta3 after 1 hr by competitive ELISA; type: protein-complex assay
Integrin alpha-IIb/beta-3, sequence (P05106 27-788 limits assumed): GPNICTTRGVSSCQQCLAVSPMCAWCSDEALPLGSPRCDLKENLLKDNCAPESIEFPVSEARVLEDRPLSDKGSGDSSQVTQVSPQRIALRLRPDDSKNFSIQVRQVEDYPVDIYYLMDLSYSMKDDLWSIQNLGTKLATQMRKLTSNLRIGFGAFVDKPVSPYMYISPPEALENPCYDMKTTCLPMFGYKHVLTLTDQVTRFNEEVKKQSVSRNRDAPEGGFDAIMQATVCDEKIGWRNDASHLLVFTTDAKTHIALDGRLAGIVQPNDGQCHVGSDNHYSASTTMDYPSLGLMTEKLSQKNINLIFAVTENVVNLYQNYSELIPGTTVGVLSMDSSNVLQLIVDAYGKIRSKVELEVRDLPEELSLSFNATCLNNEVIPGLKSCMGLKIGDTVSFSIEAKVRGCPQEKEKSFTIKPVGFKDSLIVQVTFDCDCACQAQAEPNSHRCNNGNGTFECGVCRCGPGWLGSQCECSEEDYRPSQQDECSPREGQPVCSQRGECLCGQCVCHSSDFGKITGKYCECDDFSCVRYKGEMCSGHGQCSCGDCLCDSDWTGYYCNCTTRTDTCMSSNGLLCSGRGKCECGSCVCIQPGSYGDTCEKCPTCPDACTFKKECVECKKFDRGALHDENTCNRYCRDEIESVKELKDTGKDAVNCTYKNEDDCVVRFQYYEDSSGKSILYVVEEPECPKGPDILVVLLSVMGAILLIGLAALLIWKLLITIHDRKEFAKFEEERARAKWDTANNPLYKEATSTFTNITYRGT
Integrin alpha-IIb/beta-3, sequence (P08514 32-887 limits assumed): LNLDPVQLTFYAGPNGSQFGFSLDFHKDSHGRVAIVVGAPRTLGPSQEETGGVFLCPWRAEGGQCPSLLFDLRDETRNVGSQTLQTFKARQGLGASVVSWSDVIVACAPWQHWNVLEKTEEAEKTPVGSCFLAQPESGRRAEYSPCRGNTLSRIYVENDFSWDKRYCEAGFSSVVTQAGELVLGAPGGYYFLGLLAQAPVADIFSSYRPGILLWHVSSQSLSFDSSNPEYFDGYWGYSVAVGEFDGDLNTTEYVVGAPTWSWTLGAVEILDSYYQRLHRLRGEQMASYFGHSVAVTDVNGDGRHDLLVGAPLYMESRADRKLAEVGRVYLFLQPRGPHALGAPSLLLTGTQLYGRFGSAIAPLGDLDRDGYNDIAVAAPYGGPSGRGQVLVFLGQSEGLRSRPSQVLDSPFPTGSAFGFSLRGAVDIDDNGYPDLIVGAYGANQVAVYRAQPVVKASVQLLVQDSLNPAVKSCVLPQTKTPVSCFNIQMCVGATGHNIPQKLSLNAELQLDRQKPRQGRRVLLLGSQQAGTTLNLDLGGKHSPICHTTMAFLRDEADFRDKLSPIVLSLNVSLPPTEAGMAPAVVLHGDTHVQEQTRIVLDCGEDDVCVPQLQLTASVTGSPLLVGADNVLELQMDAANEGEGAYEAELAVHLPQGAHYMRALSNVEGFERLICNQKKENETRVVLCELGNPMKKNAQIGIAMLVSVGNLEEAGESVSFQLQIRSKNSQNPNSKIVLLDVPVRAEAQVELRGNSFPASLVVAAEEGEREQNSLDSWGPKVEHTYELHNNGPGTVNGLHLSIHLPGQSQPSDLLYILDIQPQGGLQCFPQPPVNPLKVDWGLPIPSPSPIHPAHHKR
Integrin alpha-IIb/beta-3, sequence (P08514 891-1039 limits assumed): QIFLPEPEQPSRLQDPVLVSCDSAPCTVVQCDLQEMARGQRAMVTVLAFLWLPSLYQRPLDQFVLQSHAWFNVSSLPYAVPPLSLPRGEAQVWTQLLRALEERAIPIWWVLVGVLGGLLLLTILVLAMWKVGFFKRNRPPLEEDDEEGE
Procedure, shortened: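 Plates coated overnight at 4 °C with 10 μg/mL fibrinogen in carbonate buffer pH 9.6, blocked with 1% BSA in Tris buffer containing 1 mM Ca2+, Mg2+ and Mn2+. Inhibitor (0.00013−10 μM final) plus 2.5 μg/mL final soluble human αIIbβ3 for 1 h at RT. Bound integrin detected with anti-CD41b and peroxidase secondary antibody, A450.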

SMILES	Papp [1]	IC50 ([2]; read-out: IC50)	IC50 [2]
O=C(NC[C@H](NS(=O)(=O)c1ccccc1)[PH](=O)O)c1ccc(OCCC2CCNCC2)cc1	< 0.01 ×10⁻⁶ cm/s	1.2 nM	–
O=C(NC[C@@H](NS(=O)(=O)c1ccccc1)[PH](=O)O)c1ccc(OCCC2CCNCC2)cc1	< 0.01 ×10⁻⁶ cm/s	6.3 nM	–
COP(=O)(O)[C@H](CNC(=O)c1ccc(OCCC2CCNCC2)cc1)NS(=O)(=O)c1ccccc1	< 0.01 ×10⁻⁶ cm/s	3.3 nM	–
COP(=O)(O)[C@@H](CNC(=O)c1ccc(OCCC2CCNCC2)cc1)NS(=O)(=O)c1ccccc1	–	1150 nM	–
O=C(NC[C@H](NS(=O)(=O)c1ccccc1)P(O)(O)=S)c1ccc(OCCC2CCNCC2)cc1	–	62.5 nM	–
O=C(NC[C@@H](NS(=O)(=O)c1ccccc1)P(O)(O)=S)c1ccc(OCCC2CCNCC2)cc1	–	1320 nM	–
O=C(NC[C@@H](NS(=O)(=O)c1ccccc1)C(=O)O)c1ccc(OCCC2CCNCC2)cc1	–	4.4 nM	–
COP(=O)(OC)[C@H](CNC(=O)c1ccc(OCCC2CCNCC2)cc1)NS(=O)(=O)c1ccccc1	–	–	Not Active
COP(=O)(OC)[C@@H](CNC(=O)c1ccc(OCCC2CCNCC2)cc1)NS(=O)(=O)c1ccccc1	–	–	Not Active
OC[C@@H](O)[C@@H](O)[C@H](O)[C@H](O)CO [MANNITOL]	2.4 ×10⁻⁶ cm/s	–	–

Now from value to compound:

Papp [1]	IC50 ([2]; read-out: IC50)	IC50 [2]	SMILES
< 0.01 ×10⁻⁶ cm/s	22.7 nM	–	O=C(NC[C@H](NS(=O)(=O)c1ccccc1)P(=O)(O)O)c1ccc(OCCC2CCNCC2)cc1
< 0.01 ×10⁻⁶ cm/s	136 nM	–	O=C(NC[C@@H](NS(=O)(=O)c1ccccc1)P(=O)(O)O)c1ccc(OCCC2CCNCC2)cc1
–	0.81 nM	–	O=C(NC[C@H](NS(=O)(=O)c1ccccc1)C(=O)O)c1ccc(OCCC2CCNCC2)cc1
< 0.01 ×10⁻⁶ cm/s	–	–	CCCCS(=O)(=O)N[C@@H](Cc1ccc(OCCCCC2CCNCC2)cc1)C(=O)O [TIROFIBAN]
